Laboratory results reported in publication PMC3055681 (Neuropsychopharmacology : official publication of the …, 2010).
“Also recorded” adds a separate entry of the source. Where two headings read alike, the source gives them in different places.

Experiments:
α4β2 nAChRs = conditions: ref Glick et al., 2000; cited from earlier work
α6/4β4 nAChRs = α6/4β4 nAChRs (Homo sapiens, UniProt P30926+P43681+Q15825); assay: Binding affinity for α6/4β4 nAChRs; conditions: ratio of binding affinities
humans = conditions: cited from earlier work
[1] = system: rats self-administering 10% ethanol; assay: Repeated; type: in vivo
In short: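 Rats trained on FR3 10% ethanol self-administration reached stable baseline and were randomised to drug or saline. Test compound (10 mg/kg s.c.) or saline was given 30 min before each session on 5 consecutive days, with lever presses recorded daily. Post-treatment baseline was taken 24 h after the last dose. The day after a cage change (day 3) was excluded. Analysis was two-way ANOVA with Newman–Keuls (n = 6–7).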

human α4β2 nAChRs = human α4β2 nAChRs (Homo sapiens, UniProt P17787+P43681); type: cell-based
Sequence of human α4β2 nAChRs (P43681 29-627 limits assumed): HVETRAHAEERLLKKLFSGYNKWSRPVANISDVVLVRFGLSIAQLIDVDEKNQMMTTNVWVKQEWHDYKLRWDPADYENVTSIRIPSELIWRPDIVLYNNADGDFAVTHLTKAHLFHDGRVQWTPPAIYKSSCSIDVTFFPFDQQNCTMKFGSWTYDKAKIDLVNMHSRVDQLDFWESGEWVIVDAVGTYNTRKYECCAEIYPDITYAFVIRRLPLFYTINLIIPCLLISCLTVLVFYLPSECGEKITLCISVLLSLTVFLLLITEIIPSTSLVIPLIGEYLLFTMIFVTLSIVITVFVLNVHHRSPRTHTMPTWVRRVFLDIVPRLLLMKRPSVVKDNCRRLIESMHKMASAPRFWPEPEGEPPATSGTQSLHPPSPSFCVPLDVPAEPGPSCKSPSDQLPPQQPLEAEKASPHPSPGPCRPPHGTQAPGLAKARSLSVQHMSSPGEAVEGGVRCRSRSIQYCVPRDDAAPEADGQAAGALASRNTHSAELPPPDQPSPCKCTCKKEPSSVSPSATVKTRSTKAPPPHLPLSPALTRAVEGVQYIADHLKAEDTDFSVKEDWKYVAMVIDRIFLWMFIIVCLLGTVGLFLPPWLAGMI
Sequence of human α4β2 nAChRs (P17787 26-502): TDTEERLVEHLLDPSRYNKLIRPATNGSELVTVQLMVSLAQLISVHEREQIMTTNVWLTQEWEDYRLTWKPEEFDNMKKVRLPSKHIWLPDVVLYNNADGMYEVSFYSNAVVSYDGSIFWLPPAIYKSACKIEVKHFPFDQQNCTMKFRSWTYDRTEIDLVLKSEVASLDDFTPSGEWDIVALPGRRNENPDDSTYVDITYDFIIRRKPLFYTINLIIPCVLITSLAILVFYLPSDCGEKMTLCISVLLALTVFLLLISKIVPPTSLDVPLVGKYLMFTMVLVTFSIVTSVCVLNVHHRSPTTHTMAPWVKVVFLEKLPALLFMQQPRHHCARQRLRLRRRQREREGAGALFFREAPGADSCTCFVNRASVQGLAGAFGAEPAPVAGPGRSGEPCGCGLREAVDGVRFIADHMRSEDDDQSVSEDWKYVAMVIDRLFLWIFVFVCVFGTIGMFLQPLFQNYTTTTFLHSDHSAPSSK
In short: (§1)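 HEK293 lines stably transfected with human α3β4 or α4β2 nAChRs. Cells were loaded in growth medium with Calcium Green-1 (2 µM final) mixed 1:1 with 20% pluronic F-127, then read on FLIPR (ex 488, em 516 nm). Agonism was a single compound addition compared with 100 µM ACh. Inhibition used 2 min pretreatment then 30 µM ACh, with ΔF taken relative to vehicle-pretreated wells. Runs were in quadruplicate, with EC50/IC50 from concentration curves.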

[2] = system: Wistar rats self-administering 10% ethanol; assay: Operant self-administration of 10% ethanol; type: in vivo; conditions: 10 mg/kg s.c., 30 minutes before session
In short: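 Wistar rats were trained on FR3 (0.1 ml reward), 30 min daily sessions Mon–Fri, to press for 10% (v/v) ethanol. Test compound or saline was given s.c. either 30 min or 2 h before the session, depending on compound. Injections were 7 days apart in a Latin square, with the normal schedule between them. Active lever presses were analysed by repeated-measures ANOVA with Newman–Keuls (n = 8–13).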

[3] = Rat pharmacokinetics, unbound brain concentrations; type: in vivo, Sprague-Dawley rats
In short: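 Sprague-Dawley rats were dosed s.c. at 1, 5 or 10 mg/kg. Unbound brain concentration (Cb,u) was estimated over time using an LC-MS/MS assay combined with tissue binding, with values in nM and n = 2 per time point.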

[4] = in vivo; ref Obach et al., 2006; Shaffer et al., 2009; cited from earlier work
[5] = oral administration, ref Shaffer et al., 2009, cited from earlier work
human α3β4 nAChRs [6] = biological target: T1, human α3β4 nAChRs (Homo sapiens, UniProt P30926+P32297); type: cell-based
T1 sequence (P32297 32-505): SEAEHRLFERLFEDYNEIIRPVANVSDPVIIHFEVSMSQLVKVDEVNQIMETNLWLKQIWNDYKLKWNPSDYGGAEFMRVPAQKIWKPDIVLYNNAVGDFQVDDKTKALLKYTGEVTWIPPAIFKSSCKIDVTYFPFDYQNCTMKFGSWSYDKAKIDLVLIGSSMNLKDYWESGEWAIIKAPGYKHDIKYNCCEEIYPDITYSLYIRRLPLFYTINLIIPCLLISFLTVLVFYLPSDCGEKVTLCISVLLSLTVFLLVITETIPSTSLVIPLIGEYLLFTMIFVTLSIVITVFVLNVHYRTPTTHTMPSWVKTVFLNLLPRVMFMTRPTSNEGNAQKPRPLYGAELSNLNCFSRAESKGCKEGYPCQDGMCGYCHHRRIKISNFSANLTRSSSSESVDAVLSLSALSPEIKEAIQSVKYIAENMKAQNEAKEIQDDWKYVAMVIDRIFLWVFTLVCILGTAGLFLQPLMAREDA
T1 sequence (P30926 22-498): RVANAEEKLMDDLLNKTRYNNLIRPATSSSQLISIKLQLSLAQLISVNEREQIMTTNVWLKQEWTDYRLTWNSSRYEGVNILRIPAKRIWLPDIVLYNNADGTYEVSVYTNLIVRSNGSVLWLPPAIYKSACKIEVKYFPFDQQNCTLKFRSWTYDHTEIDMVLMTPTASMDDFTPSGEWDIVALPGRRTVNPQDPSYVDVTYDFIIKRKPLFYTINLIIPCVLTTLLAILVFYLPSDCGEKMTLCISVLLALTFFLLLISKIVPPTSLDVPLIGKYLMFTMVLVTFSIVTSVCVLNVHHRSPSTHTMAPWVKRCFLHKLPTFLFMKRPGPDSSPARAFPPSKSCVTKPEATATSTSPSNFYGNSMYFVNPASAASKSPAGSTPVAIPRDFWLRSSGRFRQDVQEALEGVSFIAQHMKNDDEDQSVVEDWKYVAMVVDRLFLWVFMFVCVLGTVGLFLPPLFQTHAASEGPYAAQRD
In short: as §1

[7] = system: Wistar rats consuming 20% ethanol; assay: Intermittent access 20% ethanol two-bottle-choice drinking paradigm; type: in vivo
In short: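 Individually housed rats on a reversed 12-h light cycle had intermittent access to 20% (v/v) ethanol versus water in a two-bottle choice. Once baseline drinking was stable, test compound or saline was given s.c. 30 min before bottles were presented. Injections were 7 days apart in a Latin square, each rat serving as its own control. Intake (g/kg) and preference were measured at 30 min, 6 h and 24 h. Analysis was repeated-measures ANOVA with Newman–Keuls.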

human α3β4 nAChRs [8] = biological target: T1, human α3β4 nAChRs; conditions: ref Rollema et al., 2007; cited from earlier work
rats consuming ethanol = conditions: 1 and 2 mg/kg; ref Steensland et al., 2007; cited from earlier work
[9] = clinically tested as a smoking cessation aid, ref Pfizer, data on file
[10] = male, Sprague-Dawley, rat, brain (unbound), subcutaneous, 10 mg/kg

Sequence of α6/4β4 nAChRs (Q15825 26-239): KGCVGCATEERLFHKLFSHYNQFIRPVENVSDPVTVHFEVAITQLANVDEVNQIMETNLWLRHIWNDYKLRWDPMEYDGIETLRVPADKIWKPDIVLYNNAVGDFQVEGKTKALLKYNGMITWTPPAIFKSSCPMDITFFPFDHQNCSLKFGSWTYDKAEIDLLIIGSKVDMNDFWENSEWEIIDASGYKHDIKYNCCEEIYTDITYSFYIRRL
Sequence of α6/4β4 nAChRs (P43681 241-627): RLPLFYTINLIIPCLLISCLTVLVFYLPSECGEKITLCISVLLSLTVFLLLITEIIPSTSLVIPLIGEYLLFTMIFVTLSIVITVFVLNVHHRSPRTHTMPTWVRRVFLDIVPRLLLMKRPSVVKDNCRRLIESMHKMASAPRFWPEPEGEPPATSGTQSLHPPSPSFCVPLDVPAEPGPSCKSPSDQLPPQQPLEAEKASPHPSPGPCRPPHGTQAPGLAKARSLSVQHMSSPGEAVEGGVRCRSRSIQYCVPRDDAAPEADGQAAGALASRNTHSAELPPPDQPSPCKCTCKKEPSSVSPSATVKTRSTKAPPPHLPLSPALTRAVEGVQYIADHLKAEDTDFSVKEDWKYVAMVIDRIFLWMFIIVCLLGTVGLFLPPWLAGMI
Sequence of α6/4β4 nAChRs (P30926 22-498): as the sequence (P30926 22-498) above

COCC[C@H]1CC2CN3CCc4c([nH]c5ccccc45)[C@](C(=O)OC)(C2)[C@H]13 [18-MC, 18-methoxycoronaridine]
effect at α4β2 nAChRs (α4β2 nAChRs): no effect

FC(F)(F)c1ccc2c(c1)[C@@H]1CNC[C@H]2C1 [CP-601932, (1S,5R)-2,3,4,5-tetrahydro-7-(trifluoromethyl)-1,5-methano-1H-3-benzazepine]
fold higher affinity for α3β4 than for α6/4β4 nAChRs (α6/4β4 nAChRs): at least 10 fold
side effects indicative of ganglion blocking effects (humans; clinical trial as potential smoking cessation aid): did not show side effects indicative of ganglion blocking effects
abstinence rate (humans; [9]): moderate two-fold increase in abstinence rate that was not statistically significant
tolerability / safety in humans (humans; [9]): safe in humans; also recorded: generally well tolerated
rebound in active lever presses after end of chronic treatment ([1]; 10 mg/kg s.c. for 5 days, compared to baseline): no rebound increase in active lever presses
active lever presses for 10% ethanol vs vehicle ([1]; 10 mg/kg s.c. once per day for 5 consecutive days, 30 minutes before session): decreased active lever presses
EC50 (human α4β2 nAChRs): > 30000 nM
IC50 (human α4β2 nAChRs): 114 ± 29 nM
Activation of α4β2 nAChRs (Ca2+ fluorescence) (human α4β2 nAChRs; α4β2): no measurable change in Ca2+-fluoresence
active lever presses for 10% ethanol vs vehicle [2]: significantly decreased the number of presses on the active lever
maximal unbound brain concentration Cb,u ([3]; 10 mg/kg s.c., at 30 minutes): 710 nM
concentration at 5 h [3, 10]: 530 nM
concentration at 24 h [3, 10]: 85 nM
active metabolites [4]: not formed in vivo
brain penetration ([5]; rats): extensive brain penetration
absorption [5]: well absorbed
half-life [5]: long half-life
EC50 (human α3β4 nAChRs [6]; Activation EC50, α3β4, vs 100 μM ACh): 2920 ± 320 nM
IC50 (human α3β4 nAChRs [6]; IC50 for inhibition of α3β4 nAChRs, range given in text for both compounds): 100 to 300 nM
IC50 (human α3β4 nAChRs [6]; Inhibition IC50, α3β4, 2 min pre-application, 30 μM ACh challenge): 257 ± 41 nM
ethanol consumption vs vehicle ([7]; 5 mg/kg s.c., at 30 minutes): significantly decreased high voluntary ethanol consumption
ethanol consumption vs vehicle ([7]; 10 mg/kg s.c., 6 h and 24 h time points): decreased ethanol consumption
ethanol consumption vs vehicle ([7]; 10 mg/kg s.c., at 30 minutes): significantly decreased high voluntary ethanol consumption
preference for ethanol over water vs vehicle ([7]; highest dose (10 mg/kg s.c.), all time points): decreased the preference for ethanol over water

c1cnc2cc3c(cc2n1)[C@@H]1CNC[C@H]3C1 [Varenicline]
active metabolites [4]: not formed in vivo
Activation Efficacy (% vs ACh) (human α3β4 nAChRs [8]): 93.5 ± 1.4 (5) % vs ACh
ethanol intake (rats consuming ethanol): significantly reduce ethanol intake
